According to PMC2895766 (Journal of medicinal chemistry, 2010):

Tests used:
[1] = tested on: α1*-, α3β4*-, α4β2-, or α4β4-nAChR; assay type: cell-based, human; settings: highest concentration tested 100 μM
[2] = tested on: nicotine-mediated antinociception (tail-flick); experiment: Tail-flick test, blockade of nicotine-induced antinociception; assay type: in vivo; settings: mice
In short: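 Mice got saline or test compound 15 min before nicotine (2.5 mg/kg s.c.) and were tested 5 min after nicotine. Radiant heat was applied to the upper tail with a 10 s cutoff, and a pre-treatment control latency (2–4 s) was taken for each mouse. Blockade was scored as %MPE = [(test − control)/(10 − control)] × 100 and expressed as AD50 in mg/kg.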

[3] = target: human NE transporters [h(NET)] (Homo sapiens, UniProt P23975); experiment: Inhibition of [3H]norepinephrine uptake in HEK293 cells expressing hNET; assay type: cell-based; settings: ratio of IC50 values
mice = settings: cited from earlier work
α4β2-nAChR = α4β2-nAChR (Homo sapiens, UniProt P17787+P43681); experiment: 86Rb+ efflux assay, antagonism of carbamylcholine response, SH-EP1-hα4β2 cells; assay type: cell-based
Chain of α4β2-nAChR (P43681 29-627 limits assumed): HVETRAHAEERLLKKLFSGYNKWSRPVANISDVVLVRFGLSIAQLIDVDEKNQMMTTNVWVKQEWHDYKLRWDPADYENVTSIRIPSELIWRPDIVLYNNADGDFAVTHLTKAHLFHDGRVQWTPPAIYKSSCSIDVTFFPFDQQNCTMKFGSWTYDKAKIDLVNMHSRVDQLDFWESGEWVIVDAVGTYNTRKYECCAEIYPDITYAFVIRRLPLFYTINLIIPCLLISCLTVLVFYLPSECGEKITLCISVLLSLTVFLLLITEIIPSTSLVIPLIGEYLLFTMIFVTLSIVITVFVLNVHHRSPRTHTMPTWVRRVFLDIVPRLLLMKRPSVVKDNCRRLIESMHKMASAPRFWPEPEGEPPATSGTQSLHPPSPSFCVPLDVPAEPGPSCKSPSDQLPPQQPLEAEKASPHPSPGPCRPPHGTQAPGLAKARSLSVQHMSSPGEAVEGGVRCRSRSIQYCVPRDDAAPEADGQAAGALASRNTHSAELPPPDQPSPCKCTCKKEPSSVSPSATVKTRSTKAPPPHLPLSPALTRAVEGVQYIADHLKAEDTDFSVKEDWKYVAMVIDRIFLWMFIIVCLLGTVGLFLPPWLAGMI
Chain of α4β2-nAChR (P17787 26-502): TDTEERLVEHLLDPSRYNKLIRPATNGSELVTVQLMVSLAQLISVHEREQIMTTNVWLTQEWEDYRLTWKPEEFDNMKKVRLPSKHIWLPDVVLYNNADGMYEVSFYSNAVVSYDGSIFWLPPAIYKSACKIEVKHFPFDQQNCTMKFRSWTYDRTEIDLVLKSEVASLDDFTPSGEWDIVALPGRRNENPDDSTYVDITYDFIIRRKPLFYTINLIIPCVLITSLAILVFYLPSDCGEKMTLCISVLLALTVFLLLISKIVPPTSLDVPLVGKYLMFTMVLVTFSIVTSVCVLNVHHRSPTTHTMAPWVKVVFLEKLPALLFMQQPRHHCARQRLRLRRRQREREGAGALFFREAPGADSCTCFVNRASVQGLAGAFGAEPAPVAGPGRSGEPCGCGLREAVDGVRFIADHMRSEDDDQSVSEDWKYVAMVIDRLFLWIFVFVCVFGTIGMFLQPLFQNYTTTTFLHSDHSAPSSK

Chain of human NE transporters [h(NET)] (P23975 whole entry): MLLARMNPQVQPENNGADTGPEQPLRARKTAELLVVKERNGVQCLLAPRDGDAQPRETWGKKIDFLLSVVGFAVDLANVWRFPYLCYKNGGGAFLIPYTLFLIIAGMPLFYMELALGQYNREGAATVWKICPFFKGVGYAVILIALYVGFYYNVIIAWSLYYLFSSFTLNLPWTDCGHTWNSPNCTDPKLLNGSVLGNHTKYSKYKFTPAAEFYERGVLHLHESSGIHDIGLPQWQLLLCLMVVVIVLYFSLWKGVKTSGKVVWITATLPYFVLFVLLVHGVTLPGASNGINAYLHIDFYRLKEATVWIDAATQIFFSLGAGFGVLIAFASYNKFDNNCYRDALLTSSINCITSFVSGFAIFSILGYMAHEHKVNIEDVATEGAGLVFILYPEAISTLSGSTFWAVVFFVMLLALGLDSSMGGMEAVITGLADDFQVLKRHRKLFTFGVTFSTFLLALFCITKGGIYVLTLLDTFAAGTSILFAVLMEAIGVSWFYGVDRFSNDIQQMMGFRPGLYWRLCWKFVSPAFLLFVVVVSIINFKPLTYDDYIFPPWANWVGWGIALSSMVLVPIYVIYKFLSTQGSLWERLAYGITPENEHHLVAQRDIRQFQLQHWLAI

Row | Structure (SMILES) | extent of antagonism at all nAChR subtypes tested [1] | further results
1 | C[C@@H]1NC(C)(C)CO[C@@]1(O)c1cccc([N+](=O)[O-])c1 [Compound 4g, (2S,3S)-2-(3-Nitrophenyl)-3,5,5-trimethylmorpholin-2-ol] | block all nAChR function at an adequately high concentration | –
2 | C[C@H]1NC(C)(C)CO[C@]1(O)c1cccc(Cl)c1 [(2R,3R)-4a, (2R,3R)-2-(3-Chlorophenyl)-3,5,5-trimethylmorpholin-2-ol, reference compound] | full antagonist | –
3 | C[C@@H]1NC(C)(C)CO[C@@]1(O)c1ccc2ccccc2c1 [Compound 4r, (2S,3S)-2-(Naphthalen-2-yl)-3,5,5-trimethylmorpholin-2-ol] | – | fold higher activity in the tail-flick assay than (2S,3S)-4a [2]: ~ 5 fold
4 | C[C@@H]1NC(C)(C)CO[C@@]1(O)c1cccc2ccccc12 [Compound 4q, (2S,3S)-2-(Naphthalen-1-yl)-3,5,5-trimethylmorpholin-2-ol] | – | fold higher activity in the tail-flick assay than (2S,3S)-4a [2]: ~ 5 fold
5 | CCC[C@@H]1NC(C)(C)CO[C@@]1(O)c1cccc(Cl)c1 [Compound 4t, (2S,3S)-2-(3-Chlorophenyl)-5,5-dimethyl-3-propyl-morpholin-2-ol] | full antagonist | –
6 | C[C@@H]1NC(C)(C)CO[C@@]1(O)c1cccc(Cl)c1 [(2S,3S)-4a, (2S,3S)-2-(3-Chlorophenyl)-3,5,5-trimethylmorpholin-2-ol, reference compound] | full antagonist | times more potent than 2 in inhibiting NE uptake [3]: 7.7 times
7 | C[C@H]1NC(C)(C)CO[C@]1(O)c1cccc(Cl)c1 (racemic) [racemic hydroxybupropion] | – | convulsions after i.p. administration (mice): induced convulsions
8 | C[C@@H]1NC(C)(C)CO[C@@]1(O)c1cccc(F)c1 [Compound 4c, (2S,3S)-2-(3-Fluorophenyl)-3,5,5-trimethylmorpholin-2-ol] | block all nAChR function at an adequately high concentration | –
9 | C[C@@H]1NC(C)(C)CO[C@@]1(O)c1cccc(Br)c1 [Compound 4d, (2S,3S)-2-(3-Bromophenyl)-3,5,5-trimethylmorpholin-2-ol] | block all nAChR function at an adequately high concentration | selectivity for inhibition of α4β2-nAChR over NE uptake inhibition (α4β2-nAChR): ~ 1.7 fold
